Results published in paper PMC7574157 (Investigational new drugs, 2016).

Assays:
[1] = Population PK analysis; type: in vivo, human
In short: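 Oral dosing; patients fasted 1 h before and 2 h after. Sparse plasma samples were taken pre-dose and 1–3 h post-dose on days 29, 43 and 99, with richer sampling on the intermittent schedule. Two-compartment model with first-order absorption and elimination, fitted by first-order conditional estimation with interaction. It estimated clearance, intercompartment clearance, central/peripheral volumes, absorption rate, inter-subject variability and residual error, and explored covariates.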

[2] = system: patients; settings: cited from earlier work
[3] = system: patients; settings: cited from earlier work; remark: listed apart in the source
[4] = GSK458 as mono-therapy, estimate (SD)

Row | SMILES | Clearance, CL/F [1, 4] | Volume of central compartment Vc/F [1, 4] | Volume of peripheral compartment Vp/F [1, 4] | Vd ([1]; human, in vivo, oral) | clearance ([1]; human, in vivo, oral) | PK of GSK458 alone versus in combination with trametinib (post hoc estimates) ([1]; in vivo) | Inter-compartment clearance ([1]; population PK model of GSK458) | Inter-individual variability on central volume ([1]; population PK model of GSK458) | Inter-individual variability on clearance ([1]; population PK model of GSK458) | Peripheral volume of distribution ([1]; population PK model of GSK458) | Most frequently reported treatment-related adverse events, single agent [2] | Maximum tolerated dose (MTD), single agent ([2]; once daily) | Most frequently reported treatment-related toxicities, single agent [3] | Plasma half-life ([3]; no reference given) | Recommended phase II dose (RP2D), single agent ([3]; once daily)
1 | COc1ncc(-c2ccc3nccc(-c4ccnnc4)c3c2)cc1NS(=O)(=O)c1ccc(F)cc1F [GSK458] | 3.88 (1.9) L/h | 17.81 (17.4) L | 54.67 (48.7) L | 8.95 L | 54.2 mL/min | No significant difference was observed | 2.71 L/h | ~97% | approximately 53% | 38.4 L | diarrhea, fatigue, nausea, decreased appetite, vomiting, and hyerpglycemia | 2.5 mg | – | – | –
2 | CC(=O)Nc1cccc(-n2c(=O)n(C3CC3)c(=O)c3c(Nc4ccc(I)cc4F)n(C)c(=O)c(C)c32)c1 [trametinib] | – | – | – | – | – | – | – | – | – | – | – | – | rash or acneiform dermatitis, diarrhea, fatigue, nausea, and vomiting | five days | 2 mg
